Test results published in ChEMBL document CHEMBL1141780, “Diterpenoid, steroid, and triterpenoid agonists of liver X receptors from diversified terrestrial plants and marine sources” (J Nat Prod, 2005).
Calls of active or inactive are those of the source. The rule behind the calls is not given here.

Legend:
[1] = molecular target: T1, Oxysterols receptor LXR-alpha (Homo sapiens, UniProt Q13133); test: Agonist activity at human recombinant LXRalpha expressed in Escherichia coli BL21 cells assessed as association of recombinant SRC1 to LXRalpha ligand binding domain by HTRF assay
T1 sequence (Q13133 whole entry): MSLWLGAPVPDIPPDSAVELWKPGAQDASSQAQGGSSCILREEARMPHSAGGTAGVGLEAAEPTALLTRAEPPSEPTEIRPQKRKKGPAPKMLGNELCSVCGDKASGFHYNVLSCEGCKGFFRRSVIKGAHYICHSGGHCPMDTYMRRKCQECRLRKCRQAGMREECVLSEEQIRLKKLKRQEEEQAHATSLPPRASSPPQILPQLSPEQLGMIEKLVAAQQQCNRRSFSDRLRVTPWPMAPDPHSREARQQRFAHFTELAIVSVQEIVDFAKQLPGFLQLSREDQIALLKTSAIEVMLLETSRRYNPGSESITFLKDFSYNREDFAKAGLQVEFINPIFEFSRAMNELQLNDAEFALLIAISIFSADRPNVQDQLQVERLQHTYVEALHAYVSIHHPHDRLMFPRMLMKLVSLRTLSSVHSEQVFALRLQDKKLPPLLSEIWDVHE

[2] = molecular target: T2, Oxysterols receptor LXR-beta (Homo sapiens) (UniProt P55055); details: BL21
T2 sequence (whole entry): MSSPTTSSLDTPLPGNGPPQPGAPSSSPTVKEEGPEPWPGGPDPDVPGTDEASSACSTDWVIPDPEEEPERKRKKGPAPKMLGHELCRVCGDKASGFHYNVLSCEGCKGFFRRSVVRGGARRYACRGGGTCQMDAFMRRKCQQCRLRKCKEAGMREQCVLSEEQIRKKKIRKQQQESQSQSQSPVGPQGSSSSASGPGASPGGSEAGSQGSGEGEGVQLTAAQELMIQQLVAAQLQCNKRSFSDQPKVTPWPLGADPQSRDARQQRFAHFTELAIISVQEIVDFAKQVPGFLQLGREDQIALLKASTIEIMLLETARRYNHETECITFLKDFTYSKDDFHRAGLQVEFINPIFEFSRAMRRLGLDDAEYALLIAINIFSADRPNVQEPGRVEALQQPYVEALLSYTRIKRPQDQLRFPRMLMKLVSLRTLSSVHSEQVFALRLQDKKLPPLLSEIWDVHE

[3] = molecular target: T3, Oxysterols receptor LXR-beta (Homo sapiens, UniProt P55055); test: Agonist activity at human recombinant LXRbeta expressed in Escherichia coli BL21 cells assessed as association of recombinant SRC1 to LXRbeta ligand binding domain by HTRF assay
T3 sequence (P55055 whole entry): T2 sequence (whole entry)

[4] = molecular target: Liver X receptor (LXR alpha AND LXR beta) (Homo sapiens) (UniProt Q13133+P55055); test: Selectivity of human recombinant LXRalpha over human recombinant LXRbeta; format: protein assay
[5] = molecular target: T2, Oxysterols receptor LXR-beta (Homo sapiens); test: Activity of human recombinant LXRbeta ligand binding domain-mediated transcriptional activity in human HEK293 cells with Gal4 reporter plasmid at 30 uM by luciferase reporter assay; format: cell-based
How it was run: (§1)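 Cell-based transactivation in HEK-293 cells with chimeric constructs: yeast Gal4 DNA-binding domain fused to the hinge region and LBD of LXRα or LXRβ. Agonist activity is read as fold induction over DMSO control.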

[6] = molecular target: T4, Oxysterols receptor LXR-alpha (Homo sapiens) (UniProt Q13133); test: Activity of human recombinant LXRalpha ligand binding domain-mediated transcriptional activity in human HEK293 cells with Gal4 reporter plasmid at 30 uM by luciferase reporter assay; format: cell-based; how it was run: as §1
T4 sequence (whole entry): T1 sequence (Q13133 whole entry)

[7] = molecular target: T2, Oxysterols receptor LXR-beta (Homo sapiens); test: Agonist activity at human recombinant LXRbeta expressed in Escherichia coli BL21 cells assessed as association of recombinant SRC1 to LXRbeta ligand binding domain at 10 uM by HTRF assay
[8] = molecular target: T2, Oxysterols receptor LXR-beta (Homo sapiens); test: Activity of human recombinant LXRbeta ligand binding domain-mediated transcriptional activity in human HEK293 cells with Gal4 reporter plasmid by luciferase reporter assay; format: cell-based; how it was run: as §1
[9] = molecular target: T4, Oxysterols receptor LXR-alpha (Homo sapiens); test: Activity of human recombinant LXRalpha ligand binding domain-mediated transcriptional activity in human HEK293 cells with Gal4 reporter plasmid by luciferase reporter assay; format: cell-based; how it was run: as §1
[10] = molecular target: T2, Oxysterols receptor LXR-beta (Homo sapiens); test: Displacement of [3H2]F3-methyl AA from human recombinant LXRbeta expressed in Escherichia coli BL21 cells at 100 uM
[11] = molecular target: T4, Oxysterols receptor LXR-alpha (Homo sapiens); test: Displacement of [3H2]F3-methyl AA from human recombinant LXRalpha expressed in Escherichia coli BL21 cells at 100 uM
[12] = molecular target: T4, Oxysterols receptor LXR-alpha (Homo sapiens); test: Activity of human recombinant LXRalpha ligand binding domain-mediated transcriptional activity in human HEK293 cells with Gal4 reporter plasmid at 100 uM by luciferase reporter assay; format: cell-based; how it was run: as §1
[13] = molecular target: T2, Oxysterols receptor LXR-beta (Homo sapiens); test: Activity of human recombinant LXRbeta ligand binding domain-mediated transcriptional activity in human HEK293 cells with Gal4 reporter plasmid at 100 uM by luciferase reporter assay; format: cell-based; how it was run: as §1
[14] = molecular target: T4, Oxysterols receptor LXR-alpha (Homo sapiens); test: Activity of human recombinant LXRalpha ligand binding domain-mediated transcriptional activity in human HEK293 cells with Gal4 reporter plasmid at 2.2 uM by luciferase reporter assay; format: cell-based; how it was run: as §1

| SMILES | EC50 [1] [µM] | LC50 [2] [µM] | EC50 [3] [µM] | further results |
| --- | --- | --- | --- | --- |
| C/C(=C\CC[C@@H](C)[C@H]1CC[C@@]2(C)[C@@H]3CC=C4[C@@H](CC[C@@H](O)C4(C)C)[C@]3(C)CC[C@]12C)C(=O)O [ROSACEA ACID B] | > 50 | 0.39 | > 50 | – |
| CC(C)CCC[C@@H](C)[C@H]1CC[C@H]2C3=CC(=O)[C@H]4C[C@@H](O)CC[C@]4(C)[C@@]3(O)CC[C@]12C [VIPERIDONE] | > 15 | – | – | – |
| CC(C)[C@H](C)[C@@]1(C)C[C@@H]1[C@@H](C)[C@H]1CC[C@H]2[C@@H]3CC=C4C[C@@H](O)CC[C@]4(C)[C@@]3(O)[C@H](O)C[C@]12C | 0.45 | 50 | – | fold change (FC) [4]: 40; Activity [5]: inactive; fold change (FC) [6]: 10.1 |
| C=C(CC[C@@H](C)[C@H]1CC[C@H]2[C@@H]3[C@@H](O)[C@@H](O)[C@@]4(O)C[C@@H](O)CC[C@]4(C)[C@H]3CC[C@]12C)C(C)C | 0.17 | – | – | Activity [7]: inactive |
| CCCc1c(OCCCSc2ccc(CC(=O)O)cc2Cl)ccc2c(C(F)(F)F)noc12 | – | 0.025 | – | fold change (FC) [8]: 35; fold change (FC) [9]: 20 |
| C=C[C@@]1(C)CC=C2[C@@H](CC[C@@H]3[C@](C)(CO)CCC[C@@]23C)C1 | 0.39 | 0.73 | > 50 | – |
| CC(C)CC[C@@H](O)[C@@H](C)[C@H]1CC[C@H]2[C@@H]3CC=C4C[C@@H](O)CC[C@]4(C)[C@H]3CC[C@]12C [22(R)-HYDROXYCHOLESTEROL] | > 15 | – | > 15 | fold change (FC) [8]: 8; Activity [10]: 60%; Activity [11]: 70%; fold change (FC) [9]: 4 |
| C=C(C)[C@@H]1CC[C@]2(C(=O)O)CC[C@]3(C)[C@H](CC[C@@H]4[C@@]5(C)CC[C@H](O)C(C)(C)[C@@H]5CC[C@]43C)[C@@H]12 [BETULINIC ACID] | > 50 | > 25 | > 50 | – |
| CC(=O)Oc1ccc2c(c1)[C@@]1(C)CCC[C@](C)(C(=O)OC(=O)[C@@]3(C)CCC[C@]4(C)c5cc(OC(C)=O)ccc5CC[C@@H]34)[C@@H]1CC2 [ACETYL PODOCARPIC ACID ANHYDRIDE] | 0.001 | 0.001 | < 0.003 | fold change (FC) [8]: 85; fold change (FC) [9]: 50 |
| C[C@]1(C(=O)O)CCC[C@]2(C)c3cc(O)ccc3CC[C@@H]12 [PODOCARIC ACID] | > 50 | > 50 | > 50 | – |
| C=C[C@@]1(C)CC=C2[C@@H](CC[C@@H]3[C@](C)(C(=O)O)CCC[C@@]23C)C1 | 0.18 | 1.49 | > 50 | fold change (FC) [12]: 15.9; fold change (FC) [13]: 5.6 |
| CC(C)=CCC[C@@H](C)[C@H]1C[C@H](O)[C@@]2(C)C3=CC[C@H]4C(C)(C)[C@@H](O)CC[C@]4(C)C3=CC[C@]12C | 0.03 | > 15 | > 50 | fold change (FC) [14]: 8 |
| CC(C)[C@H](C)[C@@]1(C)C[C@@H]1[C@@H](C)[C@H]1CC[C@H]2[C@@H]3C[C@@H](O)[C@@]4(O)C[C@@H](O)CC[C@]4(C)[C@@]3(O)[C@H](O)C[C@]12C | 0.05 | 0.2 | – | Activity [7]: inactive |
| C=C[C@@]1(C)CC=C2[C@@H](CC[C@@H]3[C@](C)(C(=O)NCC45CC6CC(CC(C6)C4)C5)CCC[C@@]23C)C1 | > 50 | > 50 | > 50 | – |
